Laboratory results: ChEMBL document CHEMBL1821598, “Synthesis, structure-activity relationship and biological evaluation of anticancer activity for novel N-substituted sophoridinic acid derivatives” (Bioorg Med Chem Lett, 2011)
≈ marks a conversion by molar mass, not a printed value. Calls of active or inactive are those of the source. The calls are words filed in the database; no cut-off is given here.

Legend:
HepG2 [1] = assay: Cytotoxicity against human HepG2 cells after 48 hrs by Sulforhodamine B assay; format: functional, cell-based; conditions: for IC50: HepG2, 48 h
Summary of the method: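 HepG2 cells treated at a series of concentrations for 48 h. Cell death was read by sulforhodamine B staining.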

HepG2 [2] = assay: Inhibition of cell proliferation of human HepG2 cells at 30 ug/mL after 48 hrs by Sulforhodamine B assay; format: functional; conditions: HepG2, 48 h
Summary of the method: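 HepG2 cells exposed to test compounds at 30 μg/mL for 48 h. HCPT at 30 μg/mL was the positive control. Proliferation was read by SRB and reported as % inhibition. Values are mean ± SD of three separate experiments.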

HepG2 [3] = assay: Cell cycle arrest in human HepG2 cells assessed as accumulation at S phase at 20 ug/mL after 24 hrs by flow cytometry (Rvb= 25.4%); format: functional
Summary of the method: (§1)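 HepG2 cells incubated with or without compound at 20 μg/mL for 4, 12 or 24 h. Cell cycle distribution (G0/G1, S, G2/M) was read from DNA content by flow cytometry. Untreated cells served as control.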

HepG2 [4] = assay: Cell cycle arrest in human HepG2 cells assessed as accumulation at S phase at 20 ug/mL after 4 hrs by flow cytometry (Rvb= 25.4%); format: functional; summary of the method: as §1
HepG2 [5] = assay: Cell cycle arrest in human HepG2 cells assessed as accumulation at G0/G1 phase at 20 ug/mL after 4 hrs by flow cytometry (Rvb= 63.1%); format: functional; summary of the method: as §1
HepG2 [6] = assay: Cell cycle arrest in human HepG2 cells assessed as accumulation at G0/G1 phase at 20 ug/mL after 12 hrs by flow cytometry (Rvb= 63.1%); format: functional; summary of the method: as §1
[7] = Inhibition of cell proliferation of human […] cells at 30 ug/mL after 48 hrs by Sulforhodamine B assay; format: functional
Summary of the method: (§2)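 Human tumor cell lines were treated at 30 μg/mL for 48 h. Antiproliferative activity was measured by SRB assay.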

HepG2 [8] = assay: Cell cycle arrest in human HepG2 cells assessed as accumulation at G2/M phase at 20 ug/mL after 4 hrs by flow cytometry (Rvb= 11.5%); format: functional; summary of the method: as §1
HepG2 [9] = assay: Cell cycle arrest in human HepG2 cells assessed as accumulation at G2/M phase at 20 ug/mL after 24 hrs by flow cytometry (Rvb= 11.5%); format: functional; summary of the method: as §1
A549 = assay: Inhibition of cell proliferation of human A549 cells at 30 ug/mL after 48 hrs by Sulforhodamine B assay; format: functional; conditions: A549, 48 h; summary of the method: as §2
MCF7 = assay: Inhibition of cell proliferation of human MCF7 cells at 30 ug/mL after 48 hrs by Sulforhodamine B assay; format: functional; conditions: MCF7, 48 h; summary of the method: as §2
HepG2 [10] = assay: Cell cycle arrest in human HepG2 cells assessed as accumulation at G2/M phase at 20 ug/mL after 12 hrs by flow cytometry (Rvb= 11.5%); format: functional; summary of the method: as §1
HepG2 [11] = assay: Cell cycle arrest in human HepG2 cells assessed as accumulation at G0/G1 phase at 20 ug/mL after 24 hrs by flow cytometry (Rvb= 63.1%); format: functional; summary of the method: as §1
HepG2 [12] = assay: Induction of apoptosis in human HepG2 cells assessed as disappearance of nuclear membrane and appearance of apoptotic body at 20 ug/mL after 48 hrs by microscopy relative to control; format: functional, cell-based
Summary of the method: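 HepG2 cells untreated or treated at 20 μg/mL for 48 h. Cells were harvested onto slides and examined by microscopy for apoptotic morphology.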

[13] = target: T1, DNA topoisomerase 1 (Homo sapiens) (UniProt P11387); assay: Inhibition of DNA topoisomerase 1 using DNA substrate after 0.5 hrs by gel electrophoresis
T1 sequence (whole entry): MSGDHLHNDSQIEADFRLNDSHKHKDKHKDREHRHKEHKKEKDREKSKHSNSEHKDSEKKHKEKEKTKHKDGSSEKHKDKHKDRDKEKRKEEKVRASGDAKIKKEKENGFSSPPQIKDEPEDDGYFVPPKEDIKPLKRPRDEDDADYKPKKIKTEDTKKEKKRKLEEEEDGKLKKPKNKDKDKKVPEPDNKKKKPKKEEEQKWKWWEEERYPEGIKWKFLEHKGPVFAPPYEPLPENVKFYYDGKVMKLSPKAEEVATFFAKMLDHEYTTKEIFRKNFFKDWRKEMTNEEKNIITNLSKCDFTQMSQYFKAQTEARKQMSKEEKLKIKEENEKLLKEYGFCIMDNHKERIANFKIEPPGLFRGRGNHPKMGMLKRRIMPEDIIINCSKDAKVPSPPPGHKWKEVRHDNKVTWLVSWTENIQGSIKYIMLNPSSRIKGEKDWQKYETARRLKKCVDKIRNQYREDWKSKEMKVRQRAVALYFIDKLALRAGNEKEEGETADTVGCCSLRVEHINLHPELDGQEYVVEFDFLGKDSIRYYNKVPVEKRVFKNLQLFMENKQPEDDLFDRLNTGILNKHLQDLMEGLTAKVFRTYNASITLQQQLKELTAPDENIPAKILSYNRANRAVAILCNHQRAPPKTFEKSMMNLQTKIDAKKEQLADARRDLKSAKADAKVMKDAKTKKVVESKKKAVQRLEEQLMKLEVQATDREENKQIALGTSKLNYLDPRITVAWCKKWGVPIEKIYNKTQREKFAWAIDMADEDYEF
Summary of the method: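 Run over a range of concentrations, with HCPT as positive control.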

HepG2 [14] = assay: Cell cycle arrest in human HepG2 cells assessed as accumulation at S phase at 20 ug/mL after 12 hrs by flow cytometry (Rvb= 25.4%); format: functional; summary of the method: as §1

Row | Structure (SMILES) | inhibition at 30 µg/mL (HepG2 [2]) | further results
1 | CC(C)(C)C(=O)N1C[C@@H]2CCCN3CCC[C@@H]([C@H]23)[C@@H]1CCCC(=O)O | 41.1% | inhibition (HepG2 [1]): Dose-dependent effect; IC50 (HepG2 [1]): 43.6 µg/mL (≈ 124 µM)
2 | O=C(O)CCC[C@H]1[C@H]2CCCN3CCC[C@@H](CN1C(=O)c1cccc([N+](=O)[O-])c1)[C@@H]23 | < 5% | –
3 | Cc1ccc(S(=O)(=O)N2C[C@@H]3CCCN4CCC[C@@H]([C@H]34)[C@@H]2CCCC(=O)O)cc1 | 13.4% | –
4 | COC(=O)N1C[C@@H]2CCCN3CCC[C@@H]([C@H]23)[C@@H]1CCCC(=O)O | 7.8% | –
5 | COc1cc(C(=O)N2C[C@@H]3CCCN4CCC[C@@H]([C@H]34)[C@@H]2CCCC(=O)O)cc(OC)c1OC | 11.8% | –
6 | CC(Br)C(=O)N1C[C@@H]2CCCN3CCC[C@@H]([C@H]23)[C@@H]1CCCC(=O)O (stereo partly drawn) | 15.6% | –
7 | O=C(O)CCC[C@H]1[C@H]2CCCN3CCC[C@@H](CN1C(=O)CBr)[C@@H]23 | 88% | Activity (HepG2 [3]): 41.8%; Activity (HepG2 [4]): 40.2%; Activity (HepG2 [5]): 50.4%; Activity (HepG2 [6]): 53.8%; inhibition at 30 µg/mL [7]: 68%; inhibition (HepG2 [1]): Dose-dependent effect; IC50 (HepG2 [1]): 15.4 µg/mL (≈ 39.8 µM); Activity (HepG2 [8]): 9.43%; Activity (HepG2 [9]): 10.4%; inhibition at 30 µg/mL (A549): 40%; inhibition at 30 µg/mL (MCF7): 73.3%; Activity (HepG2 [10]): 7.88%; Activity (HepG2 [11]): 47.7%; Activity (HepG2 [12]): Active; inhibition [13]: Active; Activity (HepG2 [14]): 38.3%
8 | Cc1ccc(C(=O)N2C[C@@H]3CCCN4CCC[C@@H]([C@H]34)[C@@H]2CCCC(=O)O)cc1 | 8.5% | –
9 | O=C1CCC[C@@H]2[C@H]3CCCN4CCC[C@H](CN12)[C@@H]34 [SOPHORIDINE] | 13.8% | inhibition [13]: Active
10 | O=C(O)CCC[C@H]1[C@H]2CCCN3CCC[C@@H](CN1C(=O)c1ccccc1)[C@@H]23 | < 5% | –
11 | COc1ccc(CN2C[C@@H]3CCCN4CCC[C@@H]([C@H]34)[C@@H]2CCCC(=O)O)cc1 | < 5% | –
12 | Cc1c(C(=O)N2C[C@@H]3CCCN4CCC[C@@H]([C@H]34)[C@@H]2CCCC(=O)O)cccc1[N+](=O)[O-] | 8.9% | –
13 | O=C(O)CCC[C@H]1[C@H]2CCCN3CCC[C@@H](CN1C(=O)c1ccc(F)c([N+](=O)[O-])c1)[C@@H]23 | 7.7% | –
14 | Cc1ccc(CN2C[C@@H]3CCCN4CCC[C@@H]([C@H]34)[C@@H]2CCCC(=O)O)cc1 | < 5% | –
15 | O=C(O)CCC[C@@H]1NC[C@@H]2CCCN3CCC[C@H]1[C@H]23 [SOPHORIDINIC ACID] | 10.3% | –
16 | COc1ccc(C(=O)N2C[C@@H]3CCCN4CCC[C@@H]([C@H]34)[C@@H]2CCCC(=O)O)cc1 | < 5% | –
17 | O=C(O)CCC[C@H]1[C@H]2CCCN3CCC[C@@H](CN1C(=O)c1ccc4c(c1)OCO4)[C@@H]23 | 11.4% | –
18 | O=C(O)CCC[C@H]1[C@H]2CCCN3CCC[C@@H](CN1C(=O)OCc1ccccc1)[C@@H]23 | 8.4% | –
19 | CCOC(=O)N1C[C@@H]2CCCN3CCC[C@@H]([C@H]23)[C@@H]1CCCC(=O)O | 19.9% | –
20 | COc1ccc(C(=O)N2C[C@@H]3CCCN4CCC[C@@H]([C@H]34)[C@@H]2CCCC(=O)O)cc1[N+](=O)[O-] | < 5% | –
21 | CC[C@@]1(O)C(=O)OCc2c1cc1n(c2=O)Cc2cc3cc(O)ccc3nc2-1 [HYDROXYCAMPTOTHECIN] | 92% | –
22 | O=C(O)CCC[C@H]1[C@H]2CCCN3CCC[C@@H](CN1C(=O)c1ccc(F)cc1)[C@@H]23 | < 5% | –
23 | CC(=O)N1C[C@@H]2CCCN3CCC[C@@H]([C@H]23)[C@@H]1CCCC(=O)O | 11.2% | –
24 | O=C(O)CCC[C@H]1[C@H]2CCCN3CCC[C@@H](CN1S(=O)(=O)c1ccccc1)[C@@H]23 | < 5% | –
